Test results taken from ChEMBL document CHEMBL5608261, “Pharmacophore Establishment and Optimization of Saturated 1,6-Naphthyridine-Fused Quinazolinones that Inhibit Meningoencephalitis-Causing Naegleria fowleri” (J Med Chem, 2024).
In brackets after ≈: the same amount, converted by molar mass.

Legend:
[1] = Metabolic stability in CD-1 mouse liver microsomes assessed as half-life incubated for 60 mins by LC-MS/MS analysis; format: ADME, Microsome; conditions: 1 h
In short: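 Half-life measured in CD-1 mouse liver microsomes with NADPH over a 60 min exposure.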

SH-SY5Y = assay: Cytotoxicity against human SH-SY5Y cells assessed as reduction in cell viability incubated for 72 hrs by CellTiter-Glo assay; format: toxicity, cell-based; conditions: sh-sy5y, 72 h
In short: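 SH-SY5Y cells at 2000 per well attached overnight at 37 °C. Compound from 20 mM DMSO stocks was added in triplicate as a dose series starting at 20 μM, with doxorubicin as positive control.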

[2] = Kinetic solubility of compound at pH 7.4 incubated for 24 hrs by HPLC analysis; format: physicochemical; conditions: buffer; for Kinetic_solubility: pH 7.4, 24 h; for solubility kinetic at 24 h: pH 7.4, read-out: Kinetic_solubility
Naegleria fowleri = assay: Anti-ameobic activity against Naegleria fowleri Nf69 (ATCC 30215) trophozoites assessed as inhibition of amoeba growth incubated for 48 hrs by CellTiter-Glo assay; format: functional, organism-based
In short: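 Axenic Nf69 trophozoites were seeded at 1 × 10^4 cells/mL in Nelson's complete medium with 10% heat-inactivated FBS. Compound was added at 20 to 0.375 μM (lower ranges for very potent compounds), with vehicle controls, for 48 h at 37 °C and 5% CO2. CellTiter-Glo luminescence gave % growth inhibition versus controls, and triplicate means were fitted to dose–response curves for EC50.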

[3] = Selectivity index, ratio of CC50 for cytotoxicity against human SH-SY5Y cells to EC50 for anti-amoebic activity against Naegleria fowleri Nf69 (ATCC 30215) assessed as inhibition of amoeba growth; format: toxicity, cell-based; conditions: for selectivity ratio: SH-SY5Y cells, read-out: Ratio CC50/EC50
[4] = Naegleria fowleri, Nf69 (ATCC 30215), 48 h

Structure (SMILES): CN1CCC[C@@H]2c3nc4cc(Cl)c(Cl)cc4c(=O)n3CC[C@H]21
- t1/2 [1]: 6.1 min
- CC50 (SH-SY5Y): 7800 nM
- Kinetic_solubility ([2]; 24 h): 98.2 µM
- EC50 (Naegleria fowleri): 86 nM
- Ratio CC50/EC50 [3]: 90.7

Structure (SMILES): CN1CCC[C@@H]2c3nc4ccc(Cl)cc4c(=O)n3CC[C@H]21
- t1/2 [1]: 11.5 min
- CC50 (SH-SY5Y): > 20000 nM
- Kinetic_solubility ([2]; 24 h): 129 µM
- EC50 (Naegleria fowleri): 280 nM
- Ratio CC50/EC50 [3]: > 71.4

Structure (SMILES): CN1CCC[C@@H]2c3nc4ccc(C(F)(F)F)cc4c(=O)n3CC[C@H]21
- t1/2 [1]: 10.9 min
- Kinetic_solubility ([2]; 24 h): 109 µM
- EC50 (Naegleria fowleri): 250 nM
- Ratio CC50/EC50 [3]: > 80

Structure (SMILES): COc1cc2nc3n(c(=O)c2cc1Cl)CC[C@H]1[C@H]3CCCN1CC(C)C
- CC50 (SH-SY5Y): 1000 nM
- solubility kinetic at 24 h [2]: 2.6 µM (≈ 0.977 µg/mL)
- EC50 (Naegleria fowleri; [4]): 27 nM
- selectivity ratio [3]: 38

Structure (SMILES): O=c1c2cc(Cl)c(Cl)cc2nc2n1CC[C@@H]1[C@@H]2CCCN1CC1COC1 (racemic)
- t1/2 [1]: 109 min
- CC50 (SH-SY5Y): > 20000 nM
- Kinetic_solubility [2]: 40 µM
- EC50 (Naegleria fowleri; [4]): 6 nM
- selectivity ratio [3]: > 33000

Structure (SMILES): COc1cc2nc3n(c(=O)c2cc1Cl)CC[C@@H]1[C@@H]3CCCN1CC1COC1 (racemic)
- t1/2 [1]: > 145 min
- CC50 (SH-SY5Y): 5000 nM
- Kinetic_solubility ([2]; 24 h): 198 µM
- EC50 (Naegleria fowleri): 29 nM
- Ratio CC50/EC50 [3]: 172

Structure (SMILES): CC(C)N1CCC[C@@H]2c3nc4cc(Cl)c(Cl)cc4c(=O)n3CC[C@H]21 (racemic)
- t1/2 [1]: 41.1 min
- CC50 (SH-SY5Y): > 20000 nM
- EC50 (Naegleria fowleri; [4]): 40 nM

Structure (SMILES): CC(C)OCCN1CCC[C@@H]2c3nc4cc(Cl)c(Cl)cc4c(=O)n3CC[C@H]21 (racemic)
- t1/2 [1]: 9.8 min
- CC50 (SH-SY5Y): > 20000 nM
- EC50 (Naegleria fowleri; [4]): 0.4 nM

Structure (SMILES): O=c1c2cc(Cl)c(Cl)cc2nc2n1CC[C@@H]1[C@@H]2CCCN1CC1CCOCC1 (racemic)
- t1/2 [1]: 67.2 min
- CC50 (SH-SY5Y): > 20000 nM
- EC50 (Naegleria fowleri; [4]): 7 nM

Structure (SMILES): COc1cc2nc3n(c(=O)c2cc1C#N)CC[C@@H]1[C@@H]3CCCN1CC1COC1 (racemic)
- t1/2 [1]: 104.6 min
- CC50 (SH-SY5Y): > 20000 nM
- solubility kinetic at 24 h [2]: 136 µM (≈ 51.7 µg/mL)
- EC50 (Naegleria fowleri; [4]): 120 nM
- selectivity ratio [3]: > 167

Structure (SMILES): O=c1c2cc(Cl)c(Cl)cc2nc2n1CC[C@@H]1[C@@H]2CCCN1CCO (racemic)
- t1/2 [1]: 83.1 min
- CC50 (SH-SY5Y): > 20000 nM
- Kinetic_solubility [2]: < 10 µM
- EC50 (Naegleria fowleri; [4]): 20 nM

Structure (SMILES): CC(C)CN1CCC[C@@H]2c3nc4cc(Cl)c(Cl)cc4c(=O)n3CC[C@H]21 (racemic)
- t1/2 [1]: 19.7 min
- CC50 (SH-SY5Y): > 20000 nM
- EC50 (Naegleria fowleri; [4]): 7 nM

Structure (SMILES): COc1cc2nc3n(c(=O)c2cc1Cl)CC[C@@H]1[C@@H]3CCCN1CC1CCC1 (racemic)
- t1/2 [1]: 3.8 min
- CC50 (SH-SY5Y): 640 nM
- solubility kinetic at 24 h [2]: 4.6 µM (≈ 1.78 µg/mL)
- EC50 (Naegleria fowleri; [4]): 15 nM
- selectivity ratio [3]: 42.7

Structure (SMILES): O=c1c2cc(Cl)c(Cl)cc2nc2n1CC[C@@H]1[C@@H]2CCCN1CC1CC1 (racemic)
- t1/2 [1]: 18.3 min
- CC50 (SH-SY5Y): 4800 nM
- EC50 (Naegleria fowleri; [4]): 2 nM
- selectivity ratio [3]: 2400

Structure (SMILES): O=c1c2cc(Cl)c(Cl)cc2nc2n1CC[C@@H]1[C@@H]2CCCN1Cc1cccnc1 (racemic)
- t1/2 [1]: 21.9 min
- CC50 (SH-SY5Y): > 20000 nM
- EC50 (Naegleria fowleri; [4]): 0.2 nM

Structure (SMILES): COCCN1CCC[C@@H]2c3nc4cc(Cl)c(Cl)cc4c(=O)n3CC[C@H]21 (racemic)
- t1/2 [1]: 17 min
- CC50 (SH-SY5Y): 10000 nM
- EC50 (Naegleria fowleri; [4]): 23 nM
- selectivity ratio [3]: 435

Structure (SMILES): CC(C)NCCN1CCC[C@@H]2c3nc4cc(Cl)c(Cl)cc4c(=O)n3CC[C@H]21 (racemic)
- CC50 (SH-SY5Y): 6400 nM
- EC50 (Naegleria fowleri; [4]): 130 nM
- selectivity ratio [3]: 49

Structure (SMILES): COc1cc2nc3n(c(=O)c2cc1Cl)CC[C@@H]1[C@@H]3CCCN1Cc1cccnc1 (racemic)
- CC50 (SH-SY5Y): > 20000 nM
- solubility kinetic at 24 h [2]: 3.8 µM (≈ 1.56 µg/mL)
- EC50 (Naegleria fowleri; [4]): 120 nM
- selectivity ratio [3]: > 167

Structure (SMILES): O=c1c2cc(Cl)c(Cl)cc2nc2n1CC[C@@H]1[C@@H]2CCCN1CCN1CCOCC1 (racemic)
- t1/2 [1]: 75.2 min
- CC50 (SH-SY5Y): > 20000 nM
- Kinetic_solubility [2]: 206 µM
- EC50 (Naegleria fowleri; [4]): 11 nM
